Source: ChEMBL document CHEMBL1250505, “Synthesis and biological property of some novel 1,3,4-oxadiazoles” (2010)

What was measured:
Assay type in all cases: functional
Escherichia coli [1] = assay: Antibacterial activity against Escherichia coli at 50 ug/ml after 24 to 48 hrs by cup-plate method; conditions: read-out: IZ
Summary of the method: (§1)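 Sterile nutrient agar cooled to […] and seeded with 18-24 h sub-cultures, then poured at about 45-50 mL per dish. Wells cut with a 6 mm sterile cork borer and filled with 0.1 mL of each of two test dilutions. Plates incubated inverted at 37 °C for 24–48 h; inhibition zone diameters measured in mm. Streptomycin and procaine penicillin served as standards.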

Mus musculus [2] = assay: Analgesic activity in albino mouse assessed as paw licking latency at 100 mg/kg after 4 hrs by Eddy's hot plate method
Summary of the method: (§2)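 Albino mice of either sex, fasted 24 h, 6 per group. Compounds given at 100 mg/kg; control group received 2% acacia suspension, standard group pentazocine 35 mg/kg. Hot plate held at 55 ± 1 °C. Reaction time is the time to lick a hind paw or leap off the plate, recorded at 0, 30, 60, 120 and 240 min after dosing.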

Mus musculus [3] = assay: Analgesic activity in albino mouse assessed as paw licking latency at 100 mg/kg after 1 hr by Eddy's hot plate method; summary of the method: as §2
Pseudomonas aeruginosa [4] = assay: Antibacterial activity against Pseudomonas aeruginosa at 50 ug/ml after 24 to 48 hrs by cup-plate method; conditions: read-out: IZ; summary of the method: as §1
Mus musculus [5] = assay: Analgesic activity in albino mouse assessed as paw licking latency at 100 mg/kg after 2 hrs by Eddy's hot plate method; summary of the method: as §2
Pseudomonas aeruginosa [6] = assay: Antibacterial activity against Pseudomonas aeruginosa at 100 ug/ml after 24 to 48 hrs by cup-plate method; conditions: read-out: IZ; summary of the method: as §1
Staphylococcus aureus [7] = assay: Antibacterial activity against Staphylococcus aureus at 100 ug/ml after 24 to 48 hrs by cup-plate method; conditions: read-out: IZ; summary of the method: as §1
Staphylococcus aureus [8] = assay: Antibacterial activity against Staphylococcus aureus at 50 ug/ml after 24 to 48 hrs by cup-plate method; conditions: read-out: IZ; summary of the method: as §1
Mus musculus [9] = assay: Analgesic activity in albino mouse assessed as paw licking latency at 100 mg/kg after 0.5 hrs by Eddy's hot plate method; summary of the method: as §2
Bacillus subtilis [10] = assay: Antibacterial activity against Bacillus subtilis at 50 ug/ml after 24 to 48 hrs by cup-plate method; conditions: read-out: IZ; summary of the method: as §1
Bacillus subtilis [11] = assay: Antibacterial activity against Bacillus subtilis at 100 ug/ml after 24 to 48 hrs by cup-plate method; conditions: read-out: IZ; summary of the method: as §1
Escherichia coli [12] = assay: Antibacterial activity against Escherichia coli at 100 ug/ml after 24 to 48 hrs by cup-plate method; conditions: read-out: IZ; summary of the method: as §1

Structure (SMILES) | zone of inhibition at 50 µg/mL (Escherichia coli [1]) [mm] | Time (Mus musculus [2]) [s] | Time (Mus musculus [3]) [s] | zone of inhibition at 50 µg/mL (Pseudomonas aeruginosa [4]) [mm] | Time (Mus musculus [5]) [s] | zone of inhibition at 100 µg/mL (Pseudomonas aeruginosa [6]) [mm] | zone of inhibition at 100 µg/mL (Staphylococcus aureus [7]) [mm] | zone of inhibition at 50 µg/mL (Staphylococcus aureus [8]) [mm] | Time (Mus musculus [9]) [s] | zone of inhibition at 50 µg/mL (Bacillus subtilis [10]) [mm] | zone of inhibition at 100 µg/mL (Bacillus subtilis [11]) [mm] | zone of inhibition at 100 µg/mL (Escherichia coli [12]) [mm]
COc1ccccc1-c1cccc(-c2n[nH]c(=S)o2)c1 | 12 | 6.28 | 5.84 | 11 | 7.61 | 18 | 18 | 11 | 4.94 | 10 | 21 | 18
Fc1ccccc1-c1cccc(-c2n[nH]c(=S)o2)c1 | 15 | 5.04 | 5.24 | 18 | 5.38 | 21 | 20 | 15 | 4.99 | 12 | 19 | 19
S=c1[nH]nc(-c2cccc(-c3cccc(Cl)c3)c2)o1 | 11 | 5.08 | 4.84 | 9 | 5.01 | 14 | 11 | 10 | 4.71 | 13 | 9 | 16
N#CCCCSc1nnc(-c2cccc(-c3ccccc3F)c2)o1 | 17 | 4.49 | 4.71 | 16 | 4.92 | 20 | 16 | 11 | 4.54 | 12 | 18 | 21
N#CCCCSc1nnc(-c2cccc(-c3cccc(Cl)c3)c2)o1 | 10 | 4.71 | 4.77 | 12 | 5.12 | 16 | 15 | 10 | 4.51 | 8 | 16 | 17
COc1ccc(F)cc1-c1cccc(-c2n[nH]c(=S)o2)c1 | 8 | 6.35 | 5.74 | 14 | 8.41 | 19 | 17 | 12 | 5.22 | 12 | 19 | 20
COC(=O)CCCSc1nnc(-c2cccc(-c3cc(F)ccc3OC)c2)o1 | 15 | 6.01 | 5.11 | 13 | 6.01 | 19 | 16 | 10 | 4.75 | 13 | 18 | 18
COC(=O)CCCSc1nnc(-c2cccc(-c3ccccc3OC)c2)o1 | 7 | 6.21 | 5.21 | 18 | 6.58 | 21 | 14 | 9 | 5.01 | 11 | 15 | 16
